Calls of active or inactive are those of the source. The rule behind the calls is not given here.
What was measured:
MCF7 = experiment: Antiproliferative activity against human MCF7 cells after 72 hrs by MTT assay; type: functional, cell-based; settings: MCF7, 72 h
Summary of the method: (§1)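 Six human breast carcinoma lines of differing molecular and phenotypic character were each exposed to a range of concentrations for 72 h. Proliferation was read by MTT. Results are given as mean percent viability, with IC₅₀ ± SEM calculated per cell line.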

MDA-MB-468 = experiment: Antiproliferative activity against human MDA-MB-468 cells after 72 hrs by MTT assay; type: functional, cell-based; settings: MDA-MB-468, 72 h; summary of the method: as §1
MDA-MB-231 [1] = experiment: Antiproliferative activity against human MDA-MB-231 cells after 72 hrs by MTT assay; type: functional, cell-based; settings: MDA-MB-231, 72 h
Summary of the method: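 MDA-MB-231 triple-negative breast cancer cells were exposed to a range of concentrations for 72 h. Proliferation was read by MTT. Results are given as mean percent viability versus concentration, with IC₅₀ ± SEM calculated from the curve.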

T47D = experiment: Antiproliferative activity against human T47D cells after 72 hrs by MTT assay; type: functional, cell-based; summary of the method: as §1
BT-474 = experiment: Antiproliferative activity against human BT474 cells after 72 hrs by MTT assay; type: functional, cell-based; settings: BT-474, 72 h; summary of the method: as §1
SK-BR-3 = experiment: Antiproliferative activity against human SKBR3 cells after 72 hrs by MTT assay; type: functional, cell-based; settings: SK-BR-3, 72 h; summary of the method: as §1
MCF-10A = experiment: Cytotoxicity against human MCF10A cells at 1 to 20 uM by MTT assay; type: cell-based
Summary of the method: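 Immortalized, non-tumorigenic MCF-10A mammary epithelial cells were treated at several concentrations (1-20 μM). Mean percent viability was compared with the matching vehicle control-treated group.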

MDA-MB-231 [2] = experiment: Cytotoxicity against human MDA-MB-231 cells at 10 uM after 24 hrs by LDH release assay relative to control; type: functional
MDA-MB-231 [3] = experiment: Cytotoxicity against human MDA-MB-231 cells at 1.25 uM after 24 hrs by LDH release assay (reference value: 100%); type: functional
Summary of the method: (§2)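 MDA-MB-231 cells were treated at four concentrations. LDH released into the culture medium through damaged plasma membranes was measured with a commercial LDH cytotoxicity kit and expressed as percent cytotoxicity.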

MDA-MB-231 [4] = experiment: Cytotoxicity against human MDA-MB-231 cells at 2.5 uM after 24 hrs by LDH release assay (reference value: 100%); type: functional; summary of the method: as §2
MDA-MB-231 [5] = experiment: Cytotoxicity against human MDA-MB-231 cells at 5 uM after 24 hrs by LDH release assay (reference value: 100%); type: functional; summary of the method: as §2
MDA-MB-231 [6] = experiment: Cytotoxicity against human MDA-MB-231 cells at 10 uM after 24 hrs by LDH release assay (reference value: 100%); type: functional; summary of the method: as §2
MDA-MB-231 [7] = experiment: Antimigratory activity against human MDA-MB-231 cells after 24 hrs by scratch wound-healing assay; type: functional, cell-based
MDA-MB-231 [8] = experiment: Antiinvasive activity against human MDA-MB-231 cells at 5 uM after 24 hrs by cell invasion assay relative to control; type: functional
Summary of the method: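 MDA-MB-231 cells were plated in CultreCoat coated-insert invasion chambers and treated at four concentrations or with vehicle. At 24 h post-plating, non-invading cell density on the upper surface was assessed by microscopy. Percent invasion inhibition relative to vehicle was calculated, and IC₅₀ was derived from the dose-response.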

MDA-MB-231 [9] = experiment: Antiinvasive activity against human MDA-MB-231 cells after 24 hrs by cell invasion assay; type: functional, cell-based; settings: MDA-MB-231, 24 h
Summary of the method: (§3)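 Invasion of MDA-MB-231 cells through extracellular matrix coating in a CultreCoat chamber, four doses, 24 h after plating. Non-invaded cells on the upper surface imaged by microscopy. Percent invasion read against vehicle control; IC50 taken from the dose-response curve.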

[10] = biological target: T1, Dual specificity mitogen-activated protein kinase kinase; MEK1/2 (Homo sapiens) (UniProt P36507+Q02750); experiment: Inhibition of MEK phosphorylation in human MDA-MB-231 cell lysate at 1.5 to 4 uM after 72 hrs by Western blot analysis
Summary of the method: (§4)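 MDA-MB-231 cells treated with two doses or vehicle, then lysed. Western blot of phosphorylated MEK, ERK (MAPK) and MSK, each compared with vehicle control.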

MDA-MB-231 [11] = experiment: Antitumor activity against human GFP-fused MDA-MB-231 cells xenografted in Foxn1nu/Foxn1+ mouse assessed as tumor growth inhibition at 10 mg/kg, ip administered 3 times per week for 28 days relative to control; type: functional; settings: MDA-MB-231, ip, 672 h, read-out: TGI
Summary of the method: (§5)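 Athymic nude Foxn1nu/Foxn1+ mice given orthotopic MDA-MB-231/GFP implants. Once tumors were palpable (5-day latency), mice received 10 mg/kg ip three times weekly for 28 days; controls got vehicle. Tumor volume tracked by caliper, giving percent growth inhibition at study end. Body weight checked at each dose and toxicity signs observed.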

Mus musculus = experiment: Toxicity in Foxn1nu/Foxn1+ mouse xenografted with human GFP-fused MDA-MB-231 cells assessed as reduction in body weight at 10 mg/kg, ip administered 3 times per week for 28 days relative to control; type: organism-based; settings: in vivo, 672 h; summary of the method: as §5
[12] = biological target: T1, Dual specificity mitogen-activated protein kinase kinase; MEK1/2 (Homo sapiens); experiment: Inhibition of MEK in human MDA-MB-231 cell lysate assessed as reduction in MAPK phosphorylation at 1.5 to 4 uM after 72 hrs by Western blot analysis; summary of the method: as §4
[13] = biological target: T1, Dual specificity mitogen-activated protein kinase kinase; MEK1/2 (Homo sapiens); experiment: Inhibition of MEK in human MDA-MB-231 cell lysate assessed as reduction in MSK phosphorylation at 1.5 to 4 uM after 72 hrs by Western blot analysis; summary of the method: as §4
MDA-MB-231 [14] = experiment: Cytotoxicity against human MDA-MB-231 cells at 100 uM after 24 hrs by LDH release assay relative to control; type: functional
Summary of the method: (§6)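 LDH release kit on MDA-MB-231 cells at four doses. LDH in the culture medium used as the marker of plasma membrane damage, expressed as percent cytotoxicity.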

MDA-MB-231 [15] = experiment: Cytotoxicity against human MDA-MB-231 cells at 25 uM after 24 hrs by LDH release assay (reference value: 100%); type: functional; summary of the method: as §6
MDA-MB-231 [16] = experiment: Cytotoxicity against human MDA-MB-231 cells at 50 uM after 24 hrs by LDH release assay (reference value: 100%); type: functional; summary of the method: as §6
MDA-MB-231 [17] = experiment: Cytotoxicity against human MDA-MB-231 cells at 75 uM after 24 hrs by LDH release assay (reference value: 100%); type: functional; summary of the method: as §6
MDA-MB-231 [18] = experiment: Cytotoxicity against human MDA-MB-231 cells at 100 uM after 24 hrs by LDH release assay (reference value: 100%); type: functional; summary of the method: as §6
MDA-MB-231 [19] = experiment: Antimigratory activity against human MDA-MB-231 cells at 10 to 80 uM after 24 hrs by scratch wound-healing assay; type: functional, cell-based
MDA-MB-231 [20] = experiment: Antiinvasive activity against human MDA-MB-231 cells at 80 uM after 24 hrs by cell invasion assay relative to control; type: functional; summary of the method: as §3

T1 sequence (P36507 whole entry, looked up): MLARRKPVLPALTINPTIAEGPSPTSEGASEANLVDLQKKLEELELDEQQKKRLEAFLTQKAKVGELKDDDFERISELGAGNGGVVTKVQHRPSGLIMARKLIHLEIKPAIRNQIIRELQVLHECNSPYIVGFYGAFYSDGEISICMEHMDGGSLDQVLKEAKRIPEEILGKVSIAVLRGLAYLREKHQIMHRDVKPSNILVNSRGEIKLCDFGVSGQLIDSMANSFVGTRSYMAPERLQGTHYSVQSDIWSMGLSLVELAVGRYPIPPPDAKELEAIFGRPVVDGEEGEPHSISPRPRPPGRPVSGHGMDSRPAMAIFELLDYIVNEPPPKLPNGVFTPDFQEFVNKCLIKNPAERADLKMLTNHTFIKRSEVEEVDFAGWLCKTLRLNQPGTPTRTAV
T1 sequence (Q02750 whole entry, looked up): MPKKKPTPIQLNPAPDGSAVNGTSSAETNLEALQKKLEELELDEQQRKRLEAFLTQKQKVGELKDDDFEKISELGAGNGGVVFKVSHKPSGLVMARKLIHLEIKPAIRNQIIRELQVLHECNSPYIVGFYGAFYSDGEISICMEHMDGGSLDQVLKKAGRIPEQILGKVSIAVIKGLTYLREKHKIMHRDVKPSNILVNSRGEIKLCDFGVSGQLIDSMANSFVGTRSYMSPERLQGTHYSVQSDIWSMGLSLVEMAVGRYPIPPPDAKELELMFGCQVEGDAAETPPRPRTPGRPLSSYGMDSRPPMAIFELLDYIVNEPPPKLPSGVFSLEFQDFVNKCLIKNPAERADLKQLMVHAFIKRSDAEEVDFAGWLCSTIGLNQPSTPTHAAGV

Structure (SMILES)	IC50 (MCF7) [µM]	IC50 (MDA-MB-468) [µM]	IC50 (MDA-MB-231 [1]) [µM]	IC50 (T47D) [µM]	IC50 (BT-474) [µM]	IC50 (SK-BR-3) [µM]	IC50 (MDA-MB-231 [9]) [µM]	inhibition [10]	inhibition in vivo at 10 mg/kg (MDA-MB-231 [11]) [%]	Activity (Mus musculus)	inhibition [12]	inhibition [13]	other results
Cc1ccccc1NC(=S)N/N=C1\C[C@H]2[C@@H](CC[C@H]3C[C@@H](O)CC[C@@]32C)[C@@H]2C[C@@H]3O[C@]4(CC[C@@H](C)CO4)[C@@H](C)[C@@H]3[C@@]12C	2.1	2.4	1.9	3	2.6	2.3	2.2	Active	78.1	Non-Toxic	Active	Active	Activity (MCF-10A): Non-Toxic; Activity (MDA-MB-231 [2]): 5.9%; Activity (MDA-MB-231 [3]): 0.74%; Activity (MDA-MB-231 [4]): 1.27%; Activity (MDA-MB-231 [5]): 1.8%; Activity (MDA-MB-231 [6]): 5.94%; Activity (MDA-MB-231 [7]): Dose-dependent effect; IC50 (MDA-MB-231 [7]; MDA-MB-231, 24 h): 2.5 µM; Activity (MDA-MB-231 [8]): 92.4%
C[C@@H]1CC[C@@]2(OC1)O[C@H]1C[C@H]3[C@@H]4CC[C@H]5C[C@@H](O)CC[C@]5(C)[C@H]4CC(=O)[C@]3(C)[C@H]1[C@@H]2C	31	35.2	28.7	36.6	38.2	33.3	37.1	Active	57.4	Non-Toxic	Active	Active	Activity (MDA-MB-231 [14]): 27.8%; Activity (MDA-MB-231 [15]): 0.04%; Activity (MDA-MB-231 [16]): 2.72%; Activity (MDA-MB-231 [17]): 10.3%; Activity (MDA-MB-231 [18]): 27.8%; Activity (MDA-MB-231 [19]): Active; Activity (MDA-MB-231 [20]): 86.2%

— ChEMBL document CHEMBL4177624, “Rationally designed hecogenin thiosemicarbazone analogs as novel MEK inhibitors for the control of breast malignancies” (Bioorg Med Chem, 2017)
